Measurements as given in ChEMBL document CHEMBL5356951, “Semisynthetic polymyxins with potent antibacterial activity and reduced kidney cell toxicity” (RSC Med Chem, 2023).
Values after ≈ are worked out from the molar mass of the structure shown.

Experiments:
Assay type in all cases: functional
Acinetobacter baumannii [1] = assay: Antibacterial activity against Acinetobacter baumannii 2018-006 assessed as bacterial growth inhibition by broth microdilution assay
Summary of the method: (§1)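 Broth microdilution MIC. Strains grown overnight on blood agar at 37 °C, colonies suspended in TSB and grown to OD600 0.5. Compounds dissolved in DMSO (6.4 mg mL−1 stock), diluted serially in CAMHB (12.5 μg mL−1 Mg2+, 20 μg mL−1 Ca2+) on polypropylene plates. Final inoculum 10^6 CFU mL−1, 37 °C under gas-permeable membrane. MIC is the lowest concentration with no visible growth, consistent across at least triplicate experiments.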

Escherichia coli [2] = assay: Antibacterial activity against multidrug-resistant Escherichia coli NCTC 13846 assessed as bacterial growth inhibition by broth microdilution assay; summary of the method: as §1
Pseudomonas aeruginosa [3] = assay: Antibacterial activity against Pseudomonas aeruginosa NRZ 08418 assessed as bacterial growth inhibition by broth microdilution assay
Summary of the method: (§2)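 Broth microdilution. Bacteria from glycerol stocks were grown overnight on blood agar at 37 °C, then colonies were suspended in TSB and grown to OD600 0.5. Compounds were dissolved in DMSO at 6.4 mg mL−1 (stock) and serially diluted in CAMHB (Mg2+ 12.5, Ca2+ 20 μg mL−1) in polypropylene plates. Inoculum was 10^6 CFU mL−1 final, incubated at 37 °C. MIC = lowest concentration without visible growth; values consistent across at least triplicate experiments.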

Klebsiella pneumoniae [4] = assay: Antibacterial activity against Klebsiella pneumoniae ATCC 13883 assessed as bacterial growth inhibition by broth microdilution assay; summary of the method: as §2
Klebsiella pneumoniae [5] = assay: Antibacterial activity against Klebsiella pneumoniae JS-123 assessed as bacterial growth inhibition by broth microdilution assay; summary of the method: as §2
Pseudomonas aeruginosa [6] = assay: Antibacterial activity against Pseudomonas aeruginosa NRZ 03961 assessed as bacterial growth inhibition by broth microdilution assay; summary of the method: as §2
Acinetobacter baumannii [7] = assay: Antibacterial activity against multidrug-resistant Acinetobacter baumannii assessed as bacterial growth inhibition by broth microdilution assay; summary of the method: as §1
Acinetobacter baumannii [8] = assay: Antibacterial activity against Acinetobacter baumannii ATCC 17978 assessed as bacterial growth inhibition by broth microdilution assay; summary of the method: as §1
Acinetobacter baumannii [9] = assay: Antibacterial activity against Acinetobacter baumannii ATCC 19606 assessed as bacterial growth inhibition by broth microdilution assay; summary of the method: as §1
Klebsiella pneumoniae [10] = assay: Antibacterial activity against Klebsiella pneumoniae NCTC 13443 assessed as bacterial growth inhibition by broth microdilution assay; summary of the method: as §2
Escherichia coli [11] = assay: Antibacterial activity against Escherichia coli ATCC 25922 assessed as bacterial growth inhibition by broth microdilution assay; summary of the method: as §2
Pseudomonas aeruginosa [12] = assay: Antibacterial activity against Pseudomonas aeruginosa ATCC 27853 assessed as bacterial growth inhibition by broth microdilution assay; summary of the method: as §2
Escherichia coli [13] = assay: Antibacterial activity against Escherichia coli 1313 assessed as bacterial growth inhibition by broth microdilution assay; summary of the method: as §2

Row | SMILES | MIC (Acinetobacter baumannii [1]) [mg/L] | MIC (Escherichia coli [2]) [mg/L] | MIC (Pseudomonas aeruginosa [3]) [mg/L] | MIC (Klebsiella pneumoniae [4]) [mg/L] | MIC (Klebsiella pneumoniae [5]) [mg/L] | MIC (Pseudomonas aeruginosa [6]) [mg/L] | MIC (Acinetobacter baumannii [7]) [mg/L] | MIC (Acinetobacter baumannii [8]) [mg/L] | MIC (Acinetobacter baumannii [9]) [mg/L] | MIC (Klebsiella pneumoniae [10]) [mg/L] | MIC (Escherichia coli [11]) [mg/L] | MIC (Pseudomonas aeruginosa [12]) [mg/L] | MIC (Escherichia coli [13]) [mg/L]
1 | CC(C)C[C@@H]1NC(=O)[C@@H](Cc2ccccc2)NC(=O)[C@H](CCN)NC(=O)[C@@H](NC(=O)CNC(=O)[C@@H](NC(=O)[C@H](N)CSSCCC2CCCCC2)[C@@H](C)O)CCNC(=O)[C@H]([C@@H](C)O)NC(=O)[C@H](CCN)NC(=O)[C@H](CCN)NC1=O | 0.5 (≈ 0.429 µM) | 8 (≈ 6.86 µM) | 2 (≈ 1.72 µM) | 1 (≈ 0.858 µM) | 0.5 (≈ 0.429 µM) | 4 (≈ 3.43 µM) | 1 (≈ 0.858 µM) | 0.5 (≈ 0.429 µM) | 0.5 (≈ 0.429 µM) | 1 (≈ 0.858 µM) | 2 (≈ 1.72 µM) | 2 (≈ 1.72 µM) | 0.5 (≈ 0.429 µM)
2 | CC(C)C[C@@H]1NC(=O)[C@@H](Cc2ccccc2)NC(=O)[C@H](CCN)NC(=O)[C@@H](NC(=O)[C@@H](CO)NC(=O)[C@@H](NC(=O)[C@H](N)CSSCCC2CCCCC2)[C@@H](C)O)CCNC(=O)[C@H]([C@@H](C)O)NC(=O)[C@H](CCN)NC(=O)[C@H](CCN)NC1=O | 0.5 (≈ 0.418 µM) | 8 (≈ 6.69 µM) | 4 (≈ 3.35 µM) | 1 (≈ 0.836 µM) | 1 (≈ 0.836 µM) | 4 (≈ 3.35 µM) | 1 (≈ 0.836 µM) | 1 (≈ 0.836 µM) | 0.25 (≈ 0.209 µM) | 1 (≈ 0.836 µM) | 2 (≈ 1.67 µM) | 4 (≈ 3.35 µM) | 1 (≈ 0.836 µM)
3 | CC(C)C[C@@H]1NC(=O)[C@@H](Cc2ccccc2)NC(=O)[C@H](CCN)NC(=O)[C@@H](NC(=O)[C@@H](CN)NC(=O)[C@@H](NC(=O)[C@H](N)CSSCCC2CCCCC2)[C@@H](C)O)CCNC(=O)[C@H]([C@@H](C)O)NC(=O)[C@H](CCN)NC(=O)[C@H](CCN)NC1=O | 0.5 (≈ 0.419 µM) | 4 (≈ 3.35 µM) | 2 (≈ 1.67 µM) | 1 (≈ 0.837 µM) | 1 (≈ 0.837 µM) | 2 (≈ 1.67 µM) | 1 (≈ 0.837 µM) | 1 (≈ 0.837 µM) | 0.5 (≈ 0.419 µM) | 1 (≈ 0.837 µM) | 2 (≈ 1.67 µM) | 2 (≈ 1.67 µM) | 0.5 (≈ 0.419 µM)
4 | CC(C)C[C@@H]1NC(=O)[C@@H](Cc2ccccc2)NC(=O)[C@H](CCN)NC(=O)[C@@H](NC(=O)[C@@H](CO)NC(=O)[C@@H](NC(=O)[C@H](N)CSSCc2cccc(Cl)c2)[C@@H](C)O)CCNC(=O)[C@H]([C@@H](C)O)NC(=O)[C@H](CCN)NC(=O)[C@H](CCN)NC1=O | 0.5 (≈ 0.413 µM) | 8 (≈ 6.61 µM) | 4 (≈ 3.31 µM) | 1 (≈ 0.827 µM) | 0.25 (≈ 0.207 µM) | 8 (≈ 6.61 µM) | 0.5 (≈ 0.413 µM) | 0.5 (≈ 0.413 µM) | 0.5 (≈ 0.413 µM) | 0.5 (≈ 0.413 µM) | 2 (≈ 1.65 µM) | 4 (≈ 3.31 µM) | 0.5 (≈ 0.413 µM)
5 | CC(C)CCSSC[C@@H](N)C(=O)N[C@H](C(=O)N[C@H](CO)C(=O)N[C@H]1CCNC(=O)[C@H]([C@@H](C)O)NC(=O)[C@H](CCN)NC(=O)[C@H](CCN)NC(=O)[C@H](CC(C)C)NC(=O)[C@@H](Cc2ccccc2)NC(=O)[C@H](CCN)NC1=O)[C@@H](C)O | 0.5 (≈ 0.433 µM) | 16 (≈ 13.8 µM) | 8 (≈ 6.92 µM) | 0.5 (≈ 0.433 µM) | 0.5 (≈ 0.433 µM) | 8 (≈ 6.92 µM) | 0.5 (≈ 0.433 µM) | 0.25 (≈ 0.216 µM) | 0.25 (≈ 0.216 µM) | 1 (≈ 0.865 µM) | 2 (≈ 1.73 µM) | 4 (≈ 3.46 µM) | 0.5 (≈ 0.433 µM)
6 | CC(C)C[C@@H]1NC(=O)[C@@H](Cc2ccccc2)NC(=O)[C@H](CCN)NC(=O)[C@@H](NC(=O)[C@H](CN)NC(=O)[C@@H](NC(=O)[C@H](N)CSSCCC2CCCCC2)[C@@H](C)O)CCNC(=O)[C@H]([C@@H](C)O)NC(=O)[C@H](CCN)NC(=O)[C@H](CCN)NC1=O | 0.5 (≈ 0.419 µM) | 2 (≈ 1.67 µM) | 2 (≈ 1.67 µM) | 1 (≈ 0.837 µM) | 0.5 (≈ 0.419 µM) | 2 (≈ 1.67 µM) | 1 (≈ 0.837 µM) | 1 (≈ 0.837 µM) | 0.5 (≈ 0.419 µM) | 1 (≈ 0.837 µM) | 1 (≈ 0.837 µM) | 2 (≈ 1.67 µM) | 0.5 (≈ 0.419 µM)
7 | CC(C)C[C@@H]1NC(=O)[C@@H](Cc2ccccc2)NC(=O)[C@H](CCN)NC(=O)[C@@H](NC(=O)[C@@H](CCN)NC(=O)[C@@H](NC(=O)[C@H](N)CSSCc2cccc(Cl)c2)[C@@H](C)O)CCNC(=O)[C@H]([C@@H](C)O)NC(=O)[C@H](CCN)NC(=O)[C@H](CCN)NC1=O | 0.5 (≈ 0.409 µM) | 4 (≈ 3.27 µM) | 2 (≈ 1.64 µM) | 1 (≈ 0.818 µM) | 0.5 (≈ 0.409 µM) | 2 (≈ 1.64 µM) | 1 (≈ 0.818 µM) | 1 (≈ 0.818 µM) | 0.5 (≈ 0.409 µM) | 0.5 (≈ 0.409 µM) | 2 (≈ 1.64 µM) | 2 (≈ 1.64 µM) | 0.5 (≈ 0.409 µM)
